Results on 38 compounds are retold here after ChEMBL document CHEMBL4251758, “Small Molecule Inhibition of MicroRNA miR-21 Rescues Chemosensitivity of Renal-Cell Carcinoma to Topotecan” (J Med Chem, 2018).

Calls of active or inactive are those of the source. The rule behind the calls is not given here.

In test [1] the test system is microRNA 21. Put plainly: Inhibition of miR-21 RNA in human HeLa cells harboring miR-21 binding sequence in 3'-UTR of firefly luciferase gene assessed as increase in luciferase expression incubated for 48 hrs by Bright-Glo luciferase reporter gene assay relative to control. In kind it is cell-based. Put shortly: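 HeLa-miR21-Luc stable line (miR-21 site in the firefly luciferase 3′-UTR), 1000 cells per well. Compound or DMSO (0.1% final) added after overnight attachment, in triplicate, for 48 h. Bright-Glo luminescence was normalized to XTT viability (450 nm) and expressed as fold change relative to DMSO. At least three independent experiments.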
(In general: In a reporter assay the amount or activity of a reporter protein is the signal.)

For test [2], the system named is microRNA 21. Nature of the test: Inhibition of miR-21 RNA (unknown origin) transfected in human HeLa cells at 0.1 to 1000 nM after 48 hrs by Bright-Glo luciferase reporter gene assay. Type of test: cell-based.
In test [3] the test system is A498. Nature of the test: Inhibition of colony formation of human A498 cells after 2 weeks by crystal violet staining-based microscopic analysis. In kind it is functional, cell-based. The note with it: A498, 336 h. The essentials:
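A498 cells, 10,000 per well, seeded in 0.45% low-melt agarose in DMEM over a 0.7% agarose base layer, containing increasing compound concentrations or DMSO (0.1% final), in triplicate. For combinations, the inhibitor was held at 10 μM. After 2 weeks, colonies were stained with 0.1% crystal violet and imaged by z-stack microscopy. Colony counts were normalized to DMSO; IC50 from sigmoidal fit.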

Test [4] deals with A498. Nature of the test: Induction of apoptosis in human A498 cells assessed as increase in caspase-3/7 activity at 1 uM after 24 hrs by Caspase-Glo 3/7 assay relative to control. Type of test: functional.
Test [5] can be described thus: Stabilization of pre-miR-21 RNA (unknown origin) assessed as increase in melting temperature at 10 uM by UV-spectrophotometric analysis. Put shortly: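 Melting-curve analysis of precursor miR-21 RNA run with test compound, with DMSO as the reference condition and tobramycin (10 μM) as a positive control for RNA binding and stabilisation. Read-out is the shift in melting temperature of pre-miR-21 relative to the DMSO sample.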

With `CC(C)c1cccc(-n2nnc(-c3nc(-c4cccs4)no3)c2N)c1`, the fold change (FC) in the test with microRNA 21 [1] was determined as 1.82.

For the compound `Nc1c(-c2nc(-c3cccs3)no2)nnn1-c1cccc(-c2ccccc2)c1`, the fold change (FC) with microRNA 21 [1] is 1.06.

`C/C(=N\O)c1cccc(-n2nnc(-c3nc(-c4ccc(O)cc4)no3)c2N)c1`: in the test on microRNA 21 [1], the fold change (FC) came out at 1.98.

On to `CC[C@@]1(O)C(=O)OCc2c1cc1n(c2=O)Cc2cc3c(CN(C)C)c(O)ccc3nc2-1` [TOPOTECAN], for which the inhibition entry with microRNA 21 [2] is “inactive”. Besides, 2 µM corresponded to half-maximal inhibition in the test on A498 [3] (IC50). The “fold change (FC)” value in the test on A498 [4] came to 3.

For the compound `Cc1cccc(-n2nnc(-c3nc(-c4cccs4)no3)c2N)c1C`, the fold change (FC) in the test with microRNA 21 [1] amounted to 1.89.

As to `COc1cccc(-n2cc(-c3nc(-c4cccs4)no3)nn2)c1`, the fold change (FC) with microRNA 21 [1] was found to be 2.2.

As for `Nc1c(-c2nc(-c3cccs3)no2)nnn1-c1ccc2ccccc2c1`, in the test on microRNA 21 [1], the fold change (FC) turned out to be 1.39.

Regarding `COc1cccc(-n2nnc(-c3nc(-c4ccco4)no3)c2N)c1`, in the test on microRNA 21 [1], the fold change (FC) stood at 2.19.

For the compound `C#CCOc1cccc(-n2nnc(-c3nc(-c4cccs4)no3)c2N)c1`, in the test on microRNA 21 [1], the fold change (FC) worked out at 1.61.

Regarding `Nc1c(-c2nc(-c3cccs3)no2)nnn1-c1cccc(OC(F)(F)F)c1`, the fold change (FC) with microRNA 21 [1] was found to be 1.4.

As to `CCc1cccc(-n2nnc(-c3nc(-c4cccs4)no3)c2N)c1`, in the test on microRNA 21 [1], the fold change (FC) was found to be 1.63.

Take `Fc1cccc(-n2cc(-c3nc(-c4cccs4)no3)nn2)c1`: the fold change (FC) in the test on microRNA 21 [1] was found to be 1.7.

Regarding `NC[C@H]1O[C@H](O[C@H]2[C@H](O)[C@@H](O[C@H]3O[C@H](CO)[C@@H](O)[C@H](N)[C@H]3O)[C@H](N)C[C@@H]2N)[C@H](N)C[C@@H]1O`, the ΔTm – broadly, the change in melting temperature against a reference sample – in test [5] was 19 °C.

Regarding `COc1cccc(-n2nnc(-c3nc(-c4ccccn4)no3)c2N)c1`, the fold change (FC) with microRNA 21 [1] came out at 2.23.

Regarding `CN(C)c1cccc(-n2nnc(-c3nc(-c4cccs4)no3)c2N)c1`, the fold change (FC) with microRNA 21 [1] came to 2.56.

In the case of `Nc1c(-c2nc(-c3cccs3)no2)nnn1-c1cccc(O)c1`, the fold change (FC) with microRNA 21 [1] is 2.19.

As to `COc1cccc(-n2nnc(-c3nc(-c4cccs4)no3)c2N)c1`, the fold change (FC) with microRNA 21 [1] was determined as 2.84.

Take `Nc1c(-c2nc(-c3cccs3)no2)nnn1-c1ccccc1CO`: the fold change (FC) in the test on microRNA 21 [1] came out at 2.23.

With `C/C(=N\O)c1cccc(-n2nnc(-c3nc(-c4cccs4)no3)c2N)c1`, in the test on microRNA 21 [1], the fold change (FC) turned out to be 4.54.

On to `COc1cccc(-n2nnc(-c3nc(-c4ccccc4)no3)c2N)c1`, for which the fold change (FC) in the test with microRNA 21 [1] was 2.19.

`Nc1c(-c2nc(-c3cccs3)no2)nnn1-c1ccccc1`: the fold change (FC) in the test with microRNA 21 [1] was 1.01.

As for `Nc1c(-c2nnc(-c3cccs3)o2)nnn1-c1cccc(F)c1`, the fold change (FC) with microRNA 21 [1] was 1.6.

As for `COc1ccccc1-n1nnc(-c2nc(-c3cccs3)no2)c1N`, the fold change (FC) in the test with microRNA 21 [1] is 2.02.

In the case of `COc1cc(OC)cc(-n2nnc(-c3nc(-c4cccs4)no3)c2N)c1`, the fold change (FC) in the test with microRNA 21 [1] came out at 2.3.

As for `Nc1c(-c2nc(-c3cccs3)no2)nnn1-c1cccc(C(F)(F)F)c1`, in the test on microRNA 21 [1], the fold change (FC) came to 1.08.

Take `c1ccc(-n2cc(-c3nc(-c4cccs4)no3)nn2)cc1`: in the test on microRNA 21 [1], the fold change (FC) came to 1.41.

`COc1cccc(-n2nnc(-c3nnc(-c4cccs4)o3)c2N)c1`: the fold change (FC) with microRNA 21 [1] is 2.68.

Regarding `Nc1c(-c2nc(-c3cccs3)no2)nnn1-c1cccc(F)c1`, in the test with microRNA 21 [1], the fold change (FC) is 1.93.

For the compound `CCOc1ccc(-c2noc(-c3nnn(-c4cccc(/C(C)=N/O)c4)c3N)n2)cc1`, the fold change (FC) in the test on microRNA 21 [1] was determined as 3.14.

Turning to `C/C(=N\O)c1cccc(-n2nnc(-c3nc(-c4ccc(OC(C)C)cc4)no3)c2N)c1`, the fold change (FC) with microRNA 21 [1] worked out at 1.19.

Regarding `COc1ccc(-c2noc(-c3nnn(-c4cccc(/C(C)=N/O)c4)c3N)n2)cc1`, in the test with microRNA 21 [1], the fold change (FC) worked out at 1.51.

For the compound `Nc1c(-c2nc(-c3cccs3)no2)nnn1-c1ccc(CO)cc1`, the fold change (FC) in the test on microRNA 21 [1] was determined as 2.14.

Consider `C#CCOc1ccc(-n2nnc(-c3nc(-c4cccs4)no3)c2N)cc1`, for which, in the test on microRNA 21 [1], the fold change (FC) amounted to 1.47.

`CC(=O)c1cccc(-n2nnc(-c3nc(-c4cccs4)no3)c2N)c1`: in the test on microRNA 21 [1], the fold change (FC) came out at 2.46.

In the case of `Nc1c(-c2nc(-c3cccs3)no2)nnn1-c1cccc(CO)c1`, the fold change (FC) in the test with microRNA 21 [1] was 1.67.

In the case of `C=CCOc1ccc(-c2noc(-c3nnn(-c4cccc(/C(C)=N/O)c4)c3N)n2)cc1`, in the test on microRNA 21 [1], the fold change (FC) turned out to be 2.96.

Regarding `CC(C)c1cccc(-n2nnc(-c3nnc(-c4cccs4)o3)c2N)c1`, in the test with microRNA 21 [1], the fold change (FC) was determined as 1.72.

`Nc1c(-c2nc(-c3cccs3)no2)nnn1-c1cccc(C(=O)c2ccccc2)c1`: in the test with microRNA 21 [1], the fold change (FC) turned out to be 1.82.
